ChEMBL document CHEMBL1141286, “Benzochromenones from the marine crinoid Comantheria rotula inhibit hypoxia-inducible factor-1 (HIF-1) in cell-based reporter assays and differentially suppress the growth of certain tumor cell lines” (J Nat Prod, 2007)
The source made the active and inactive calls. No cut-off for these calls is given here.

Legend:
SK-OV-3 = test: Growth inhibition of human SK-OV3 cells; format: functional
MDA-MB-435 = test: Growth inhibition of human MDA-MB-435 cells; format: functional
Hs-578T = test: Growth inhibition of human HS578T cells; format: functional
SF-268 = test: Growth inhibition of human SF268 cells; format: functional
SNB-75 = test: Growth inhibition of human SNB75 cells; format: functional
SN12C = test: Growth inhibition of human SN12C cells; format: functional
NCI-H322M = test: Growth inhibition of human NCI-H322M cells; format: functional
NCI-H522 = test: Growth inhibition of human NCI-H522 cells; format: functional
[1] = Inhibition of 1,10-phenanthroline-induced HIF1 activation in T47D cells by TK-luciferase assay; format: cell-based; settings: Homo sapiens
Summary of the method: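 HIF-1 reporter (pHRE-TK-Luc) assays in transfected PC-3 or T47D cells; HIF-1 induced by hypoxia or by the hypoxia mimetic 1,10-phenanthroline (10 μM); compounds at half-log concentrations; luciferase activity measured; IC50 from experiments in triplicate.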

K562 = test: Growth inhibition of human K562 cells; format: functional
CAKI-1 = test: Growth inhibition of human CAKI1 cells; format: functional
T47D [2] = test: Inhibition of 1,10-phenanthroline-induced VEGF protein secretion in human T47D cells at 10 uM after 16 hrs by ELISA; format: functional, cell-based
Summary of the method: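 T47D cells stimulated with 1,10-phenanthroline, compound at 10 μM; secreted VEGF in conditioned media by ELISA, normalized to cell-lysate protein.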

MCF7 = test: Growth inhibition of human MCF7 cells; format: functional
ACHN = test: Growth inhibition of human ACHN cells; format: functional
HCT-15 = test: Growth inhibition of human HCT15 cells; format: functional
SR = test: Growth inhibition of human SR cells; format: functional
786-0 = test: Growth inhibition of human 786-0 cells; format: functional
SW-620 = test: Growth inhibition of human SW620 cells; format: functional
SNB-19 = test: Growth inhibition of human SNB19 cells; format: functional
U-251 = test: Growth inhibition of human U251 cells; format: functional
SK-MEL-28 = test: Growth inhibition of human SK-MEL28 cells; format: functional
MDA-MB-231 = test: Growth inhibition of human MDA-MB-231 cells; format: functional
UACC-62 = test: Growth inhibition of human UACC62 cells; format: functional
[3] = Growth inhibition of human OVACAR3 cells; format: functional
HCT-116 = test: Growth inhibition of human HCT116 cells; format: functional
NCI/ADR-RES = test: Growth inhibition of human NCI/ADR-RES cells; format: functional
UO-31 = test: Growth inhibition of human UO31 cells; format: functional
COLO 205 = test: Growth inhibition of human COLO205 cells; format: functional
KM12 = test: Growth inhibition of human KM12 cells; format: functional
PC-3 = test: Growth inhibition of human PC3 cells; format: functional
BT-549 = test: Growth inhibition of human BT549 cells; format: functional
OVCAR-5 = test: Growth inhibition of human OVACAR5 cells; format: functional
SF-295 = test: Growth inhibition of human SF295 cells; format: functional
HOP-62 = test: Growth inhibition of human HOP62 cells; format: functional
CCRF-CEM = test: Growth inhibition of human CCRF-CEM cells; format: functional
NCI-H23 = test: Growth inhibition of human NCI-H23 cells; format: functional
LOX IMVI = test: Growth inhibition of human LOXIMVI cells; format: functional
DU-145 = test: Growth inhibition of human DU145 cells; format: functional
T47D [4] = test: Growth inhibition of human T47D cells; format: functional
A549 = test: Growth inhibition of human A549 cells; format: functional
[5] = read-out: Log LC50 (the source's name) (converted)

For COc1cc(O)cc2cc3oc(C)cc(=O)c3c(OC)c12 [COMANTHERIN], the GI50 (SK-OV-3) was > 100 µM, the LC50 (SK-OV-3) was > 100 µM and the TGI (SK-OV-3; read-out: Log TGI (converted)) was > 100 µM. For the same molecule, the GI50 (MDA-MB-435) was > 100 µM, the LC50 (MDA-MB-435) was > 100 µM and the TGI (MDA-MB-435; read-out: Log TGI (converted)) was > 100 µM. For the same molecule, the GI50 (Hs-578T) was 21.9 µM, the LC50 (Hs-578T) was > 100 µM and the TGI (Hs-578T; read-out: Log TGI (converted)) was > 100 µM. For the same molecule, the GI50 (SF-268) was 85.1 µM, the LC50 (SF-268) was > 100 µM and the TGI (SF-268; read-out: Log TGI (converted)) was > 100 µM. The GI50 (SNB-75) was > 100 µM, the LC50 (SNB-75) was > 100 µM and the TGI (SNB-75; read-out: Log TGI (converted)) was > 100 µM. The GI50 (SN12C) was > 100 µM, the LC50 (SN12C) was > 100 µM and the TGI (SN12C; read-out: Log TGI (converted)) was > 100 µM. The GI50 (NCI-H322M) was > 100 µM, the CC50 (NCI-H322M; [5]) was > 100 µM and the TGI (NCI-H322M; read-out: Log TGI (converted)) was > 100 µM. The GI50 (NCI-H522) was > 100 µM, the CC50 (NCI-H522; [5]) was > 100 µM and the TGI (NCI-H522; read-out: Log TGI (converted)) was > 100 µM. The IC50 [1] was 2.7 µM, the GI50 (K562) was 47.9 µM and the CC50 (K562; [5]) was > 100 µM. For the same molecule, the TGI (K562; read-out: Log TGI (converted)) was > 100 µM, the GI50 (CAKI-1) was > 100 µM and the LC50 (CAKI-1) was > 100 µM. For the same molecule, the TGI (CAKI-1; read-out: Log TGI (converted)) was > 100 µM, the Activity (T47D [2]) was “inactive” and the GI50 (MCF7) was > 100 µM. For the same molecule, the LC50 (MCF7) was > 100 µM, the TGI (MCF7; read-out: Log TGI (converted)) was > 100 µM and the GI50 (ACHN) was > 100 µM. The CC50 (ACHN; [5]) was > 100 µM, the TGI (ACHN; read-out: Log TGI (converted)) was > 100 µM and the GI50 (HCT-15) was > 100 µM. For the same molecule, the CC50 (HCT-15; [5]) was > 100 µM, the TGI (HCT-15; read-out: Log TGI (converted)) was > 100 µM and the GI50 (SR) was 97.7 µM. For the same molecule, the CC50 (SR; [5]) was > 100 µM, the TGI (SR; read-out: Log TGI (converted)) was > 100 µM and the GI50 (786-0) was > 100 µM. For the same molecule, the LC50 (786-0) was > 100 µM, the TGI (786-0; read-out: Log TGI (converted)) was > 100 µM and the GI50 (SW-620) was > 100 µM. The CC50 (SW-620; [5]) was > 100 µM, the TGI (SW-620; read-out: Log TGI (converted)) was > 100 µM and the GI50 (SNB-19) was > 100 µM. The LC50 (SNB-19) was > 100 µM, the TGI (SNB-19; read-out: Log TGI (converted)) was > 100 µM and the GI50 (U-251) was 100 µM. For the same molecule, the LC50 (U-251) was > 100 µM, the TGI (U-251; read-out: Log TGI (converted)) was > 100 µM and the GI50 (SK-MEL-28) was > 100 µM. The CC50 (SK-MEL-28; [5]) was > 100 µM, the TGI (SK-MEL-28; read-out: Log TGI (converted)) was > 100 µM and the GI50 (MDA-MB-231) was > 100 µM. The LC50 (MDA-MB-231) was > 100 µM, the TGI (MDA-MB-231; read-out: Log TGI (converted)) was > 100 µM and the GI50 (UACC-62) was > 100 µM. The LC50 (lethal concentration, 50% cell kill) (UACC-62) was > 100 µM, the TGI (UACC-62; read-out: Log TGI (converted)) was > 100 µM and the GI50 [3] was > 100 µM. For the same molecule, the CC50 [3, 5] was > 100 µM, the TGI ([3]; read-out: Log TGI (converted)) was > 100 µM and the GI50 (HCT-116) was > 100 µM. For the same molecule, the CC50 (HCT-116; [5]) was > 100 µM, the TGI (HCT-116; read-out: Log TGI (converted)) was > 100 µM and the GI50 (NCI/ADR-RES) was > 100 µM. For the same molecule, the LC50 (concentration killing 50% of cells) (NCI/ADR-RES) was > 100 µM, the TGI (NCI/ADR-RES; read-out: Log TGI (converted)) was > 100 µM and the GI50 (UO-31) was > 100 µM. For the same molecule, the LC50 (UO-31) was > 100 µM, the TGI (UO-31; read-out: Log TGI (converted)) was > 100 µM and the GI50 (COLO 205) was > 100 µM. The CC50 (COLO 205; [5]) was > 100 µM, the TGI (COLO 205; read-out: Log TGI (converted)) was > 100 µM and the GI50 (KM12) was > 100 µM. For the same molecule, the CC50 (KM12; [5]) was > 100 µM, the TGI (KM12; read-out: Log TGI (converted)) was > 100 µM and the GI50 (PC-3) was 85.1 µM. For the same molecule, the LC50 (PC-3) was > 100 µM, the TGI (PC-3; read-out: Log TGI (converted)) was > 100 µM and the GI50 (BT-549) was 74.1 µM. For the same molecule, the LC50 (BT-549) was > 100 µM, the TGI (BT-549; read-out: Log TGI (converted)) was > 100 µM and the GI50 (OVCAR-5) was > 100 µM. For the same molecule, the LC50 (OVCAR-5) was > 100 µM, the TGI (OVCAR-5; read-out: Log TGI (converted)) was > 100 µM and the GI50 (SF-295) was > 100 µM. The LC50 (SF-295) was > 100 µM, the TGI (SF-295; read-out: Log TGI (converted)) was > 100 µM and the GI50 (HOP-62) was > 100 µM. For the same molecule, the CC50 (HOP-62; [5]) was > 100 µM, the TGI (HOP-62; read-out: Log TGI (converted)) was > 100 µM and the GI50 (CCRF-CEM) was 2.09 µM. For the same molecule, the LC50 (CCRF-CEM) was > 100 µM, the TGI (CCRF-CEM; read-out: Log TGI (converted)) was > 100 µM and the GI50 (NCI-H23) was > 100 µM. For the same molecule, the CC50 (NCI-H23; [5]) was > 100 µM, the TGI (NCI-H23; read-out: Log TGI (converted)) was > 100 µM and the GI50 (LOX IMVI) was > 100 µM. For the same molecule, the LC50 (LOX IMVI) was > 100 µM, the TGI (LOX IMVI; read-out: Log TGI (converted)) was > 100 µM and the GI50 (DU-145) was > 100 µM. For the same molecule, the CC50 (DU-145; [5]) was > 100 µM, the TGI (DU-145; read-out: Log TGI (converted)) was > 100 µM and the GI50 (T47D [4]) was 81.3 µM. For the same molecule, the LC50 (T47D [4]) was > 100 µM, the TGI (T47D [4]; read-out: Log TGI (converted)) was > 100 µM and the GI50 (A549) was > 100 µM. The CC50 (A549; [5]) was > 100 µM and the TGI (A549; read-out: Log TGI (converted)) was > 100 µM.
